Source: PubChem
The list is not random: actives were taken first. Their share in the collection is about 3.1%.
OX1R antag-1: OX1R (human) antagonism | OX1R-expressing cells, FRET antagonist read-out | inhibition, % at 6.6 µM | hit rate 1.8% among 330,000 | AID 485270; in the data active means inhibition mostly above about 38%, no sharp cut-off; inactive means mostly below about 40%
OX1R antag-2: blocks the human orexin 1 receptor; O43613; CHO/OX1R cells, Fluo-8 calcium fluorescence, orexin A; inhibition, % at 5 µM; hit rate 0.43% among 330,000;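 active means inhibition above its plate's threshold, mean inhibition of all tested compounds on the plate plus 3 SD, cut at about 37% in these data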
CHO parental Ca: signal in parental CHO cells, OX1R antagonist counter-screen. parental CHO-K1, ATP-induced calcium, Fluo-8 fluorescence. hit rate 0.63% among 330,000. inhibition, % at 5.6 µM;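 active means inhibition above that plate's mean sample inhibition plus 3 SD, cut at about 26% in these data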
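Material: parental CHO cells / Compound: single nominal dose of 5.6 µM per compound / Signal: Fluo-8 fluorescence / Replicates: singlicate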
GPR7 antagonist: antagonists of human GPR7 (neuropeptides B/W receptor 1); AID 1861; inhibition, % at 4.4 µM; GPR7-expressing cells, fluorescence antagonist assay; hit rate 1.1% among 290,000; P48145; in the data active means inhibition above about 16%, passing the limit was not always enough;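 further: cells stimulated with the agonist NPW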
Target sequence (P48145 whole entry, looked up): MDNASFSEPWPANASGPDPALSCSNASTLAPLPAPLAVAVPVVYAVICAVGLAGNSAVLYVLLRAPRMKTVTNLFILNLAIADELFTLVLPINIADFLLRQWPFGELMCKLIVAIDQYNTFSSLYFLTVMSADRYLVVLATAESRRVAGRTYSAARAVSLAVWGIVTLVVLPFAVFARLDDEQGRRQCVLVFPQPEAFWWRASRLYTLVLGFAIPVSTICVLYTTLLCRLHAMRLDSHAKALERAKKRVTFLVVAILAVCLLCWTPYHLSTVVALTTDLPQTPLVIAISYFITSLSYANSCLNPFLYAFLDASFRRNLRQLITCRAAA
GalR3 antagonist: blocks the human galanin receptor 3. O60755. HEK293 GalR3-CNG cAMP membrane potential fluorescence; galR3 body fused to GalR1 C-terminus. inhibition, % at 3 µM. hit rate 0.44% among 360,000;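 active means inhibition above the screen-wide average plus 3 SD, cut at about 13% in these data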;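 further: forskolin and galanin both at EC90 stimulate the cells; cAMP rise reported by CNG channel membrane potential dye signal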
Target sequence (O60755 1-299 limits assumed): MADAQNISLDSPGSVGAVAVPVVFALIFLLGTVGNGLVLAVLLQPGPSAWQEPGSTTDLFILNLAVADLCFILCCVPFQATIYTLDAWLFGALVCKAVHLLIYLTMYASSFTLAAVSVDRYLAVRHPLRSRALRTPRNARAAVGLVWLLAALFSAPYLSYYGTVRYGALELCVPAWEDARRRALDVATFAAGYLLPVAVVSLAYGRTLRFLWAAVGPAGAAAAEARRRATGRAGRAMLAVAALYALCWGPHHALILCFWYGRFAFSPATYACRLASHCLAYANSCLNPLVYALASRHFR
GPR7 antag cf: human GPR7 antagonism, confirmation assay | shares compounds with GPR7 antagonist | GPR7-expressing cells, calcium fluorescence antagonist mode | inhibition, % at 4.4 µM | hit rate 52% among 2,400; in the data active means inhibition above about 24%;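 further: stimulated with the GPR7 agonist NPW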
MCHR1 antag: counter-screen for GPR7 antagonists: antagonists of human MCHR1 | inhibition, % at 4.4 µM | hit rate 62% among 2,400 | shares compounds with GPR7 antagonist | MCHR1-expressing cells, fluorescence antagonist assay; in the data active means inhibition above about 22%
A number is an active result; – = inactive; · = no result shown; ! = not active in a repeat.

SMILES	OX1R antag-1	OX1R antag-2	CHO parental Ca	GPR7 antagonist	GalR3 antagonist	GPR7 antag cf	MCHR1 antag
CSc1nnc(-c2ccccc2Cl)n1N	–	–	–	24	–	–	–
CN1CCN(c2ccc(C(F)(F)F)cc2NC(=O)Nc2ccccc2)CC1	–	–	–	62	–	43	49
Cc1cc(C)cc(Cn2cc(CN3CC(N4CCN(CCO)CC4)CS3(=O)=O)nn2)c1 (stereo not drawn)	·	·	·	·	–	·	·
Cc1ccc(NC(=O)N(C2=NCC(C)S2)c2ccccc2)cc1 (stereo not drawn)	–	–	–	–	–	·	·
O[C@@H](c1cc(C(F)(F)F)nc2c(C(F)(F)F)cccc12)[C@H]1CCCCN1	–	–	–	·	·	·	·
O=C(Cc1c[nH]c2ccccc12)Nc1ccc(Nc2cccnc2)cc1	·	·	·	·	–	·	·
Cc1ccc(-c2nc3c(C)cc(Br)cn3c2Cc2ccccc2C(F)(F)F)cc1	·	·	·	·	–	·	·
N/C(=N\OC(=O)COc1ccccc1)c1ccc(Cl)cc1	–	–	–	24	–	–	–
COc1ccccc1CNCC(O)(c1ccc(Cl)cc1)c1ccc(Cl)cc1	–	–	–	28	–	47	33
O=C(NCCCn1ccnc1)c1ccncc1	–	–	–	–	–	·	·
CCCc1ccc(-c2ccc(-c3noc(-c4ccncc4)n3)cc2)nc1	–	–	–	–	–	·	·
CCc1ccc(NC(=O)[C@H](NC(=O)[C@@H]2Cc3ccccc3CN2)c2ccccc2)cc1	–	–	–	–	–	·	·
Cc1c(C(=O)N2CCN(Cc3ccc4c(c3)OCO4)CC2)sc2ncnc(N3CCN(c4ccccc4)CC3)c12	–	–	–	44	–	44	81
COc1cc(-c2coc3c(C(=O)NCc4ccc(C(F)(F)F)cc4)cccc23)ccc1O	·	·	·	·	–	·	·
CCC(=O)N1CCN(c2ccccc2NC(=O)Cc2ccccc2)CC1	–	–	–	22	–	–	22
COc1ccccc1CNS(=O)(=O)c1c(C)cc(C)cc1C	·	·	·	·	–	·	·
Cc1ccccc1CS(=O)(=O)c1ncc(Cl)c(C(=O)Nc2ccc(F)cc2)n1	–	–	–	–	–	·	·
CCCCNC(=O)C(NC(=O)c1cccc2ccccc12)C(=O)c1ccccc1 (stereo not drawn)	·	·	·	·	–	·	·
CC(=O)Nc1ccc(Sc2ncccc2C(=O)Nc2ccc(OC(F)(F)F)cc2)cn1	–	88	77	97	–	98	103
O=C(Nc1nccs1)c1ccc(-c2cccc([N+](=O)[O-])c2)o1	–	–	–	–	–	·	·
CN(C)CCCN1c2ccccc2Sc2ccc(Cl)cc21	–	–	–	35!	–	46	57
O=C(NCCCc1ccc(F)cc1)C1CCC(=O)N(CCCN2CCCC2=O)C1 (stereo not drawn)	–	–	–	35	–	–	–
COc1ccc(NC(=O)CN(C)S(=O)(=O)c2ccc(Cl)cc2)cc1Cl	–	–	–	–	–	·	·
CCOc1ccc(Nc2cc3n(c(=O)n2)CCc2cc(OC)c(OC)cc2-3)cc1	–	–	–	–	–	·	·
COc1ccccc1-c1nnc2sc(COc3ccc(F)cc3)nn12	–	–	–	42	–	–	52
SMILES	OX1R antag-1	OX1R antag-2	CHO parental Ca	GPR7 antagonist	GalR3 antagonist	GPR7 antag cf	MCHR1 antag
CCn1nc(C)c(CN2CCC(C(=O)Nc3cccc(-c4cccc(Cl)c4)c3)CC2)c1C	–	–	–	26	–	–	51
COc1ccccc1CNCC(O)(c1ccc(F)cc1)c1ccc(F)cc1	–	–	–	40	–	41	36
CCC(=O)c1cn(CC(=O)Nc2ccccc2Cl)c2ccccc12	–	–	–	26	–	–	–
CC1CCCN(c2cccc3c2S(=O)(=O)N([C@H](C)c2ccccc2)C[C@@H](COCc2ccccc2)O3)C1 (stereo partly drawn)	·	·	·	·	–	·	·
Cn1nnnc1SCCNCC#Cc1ccccc1	–	–	–	26	–	–	–
NC(=O)c1ccsc1NC(=O)COC(=O)/C=C/c1ccc([N+](=O)[O-])cc1	–	–	–	–	–	·	·
Cc1cc(-c2ccc(S(=O)(=O)N3CCN(c4cccc(C)c4C)CC3)s2)on1	–	–	–	29	–	–	40
Cc1cc(C)c(S(=O)(=O)N(C)CC(=O)NCc2cccnc2)c(C)c1	–	–	–	–	–	·	·
CC(C)Cc1ccc(C(C)C(N)=NCCc2ccccc2)cc1 (stereo not drawn)	·	·	·	52	–	39	54
O=S(=O)(c1cccs1)N1CCN(Cc2cccc(F)c2)CC1	–	–	–	30	–	–	–
CCCCCCCCCCCCCCCCn1cc[n+](C)c1	–	85	71	31!	–	94	99
COc1ccc(NC(=O)c2cccc(Oc3ccc([N+](=O)[O-])cc3Cl)c2)cc1	–	–	–	34	–	–	36
Cc1c(NC(=O)c2cccs2)cccc1-c1nc2ccccc2s1	–	–	–	33	–	45	64
Nc1[nH]c(C(=O)c2ccccc2)c(-c2ccccc2)c1C(=O)NCCc1c[nH]c2ccccc12	·	·	·	·	–	·	·
O=C(N/N=C/c1ccccc1)c1cc(-c2ccc3c(c2)OCO3)n[nH]1	–	–	–	23	–	–	36
N=C1/C(=C/c2coc3ccccc3c2=O)C(=O)N=C2SC(c3ccco3)=NN12	–	–	–	–	·	·	·
CCOC(=O)C1(Cc2cccc(OC)c2)CCCN(CCO)C1 (stereo not drawn)	–	–	–	–	–	·	·
CCc1ccccc1NC(=O)C1CCCN(c2ncnc3onc(-c4ccc(F)cc4)c23)C1 (stereo not drawn)	–	–	–	29	–	–	22
Cc1ccc(N/C(N)=N/c2nc(C)cc(C)n2)cc1	–	–	–	75	–	64	73
Cc1nnc(SCC(=O)NC2CCS(=O)(=O)C2)n1-c1ccccc1 (stereo not drawn)	–	–	–	25	–	–	–
O=C(NCCc1c[nH]c2ccccc12)c1ccc2[nH]c(=O)c(=O)[nH]c2c1	–	–	–	40	–	–	–
Cc1cccc(C)c1-n1nnnc1C1c2ccccc2C(=O)N1CCCn1ccnc1 (stereo not drawn)	·	·	·	·	–	·	·
CCOC(=O)C1(Cc2ccc(OC)cc2)CCN(C(=O)c2cc(C)on2)CC1	–	–	–	25	–	–	–
Cc1ccc2[nH]c(=O)c(CN(CCCN(C)C)C(=S)NCCc3ccccc3)cc2c1	–	–	–	–	–	·	·
COCOCCn1cc(CN2CCS(=O)(=O)N(Cc3ccc(-c4ccncc4)cc3)C(CC(C)C)C2=O)nn1 (stereo not drawn)	·	·	·	·	–	·	·
CCCCc1ccc(N/C(N)=N/c2nc(C)cc(C)n2)cc1	–	89	70	97	41	93	103
O=C(CN1C(=O)/C(=C\c2cccc(Cl)c2)Sc2ccccc21)NCCCN1CCOCC1	–	–	–	25	–	26	36
